Data as given in ChEMBL document CHEMBL4152234, “Aminobenzothiazole derivatives stabilize the thermolabile p53 cancer mutant Y220C and show anticancer activity in p53-Y220C cell lines” (Eur J Med Chem, 2018).
The source made the active and inactive calls. The calls are words filed in the database; no cut-off is given here.

Experiments:
[1] = system: Cellular tumor antigen p53 (Homo sapiens), P04637 [Y220C]; experiment: Activation of p53 Y220C mutant in human NUGC3 cells assessed as change in BRCA1 mRNA level at 60 uM after 18 hrs by RT-PCR method relative to control; assay type: cell-based
In short: (§1)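 p53 signalling qPCR array covering 84 genes. Cells were exposed for 18 h, with 0.5% DMSO in both compound and control samples. Total RNA was extracted and purified. Fold-changes were calculated by ΔΔCt using β2-microglobulin (B2M) as the housekeeping gene. Two independent biological replicates were run per cell line.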

[2] = system: Cellular tumor antigen p53 (Homo sapiens), P04637 [Y220C]; experiment: Activation of p53 Y220C mutant in human NUGC3 cells assessed as change in CHEK1 mRNA level at 60 uM after 18 hrs by RT-PCR method relative to control; assay type: cell-based; in short: as §1
[3] = system: Cellular tumor antigen p53 (Homo sapiens), P04637 [Y220C]; experiment: Activation of p53 Y220C mutant in human NUGC3 cells assessed as change in TP53 mRNA level at 60 uM after 18 hrs by RT-PCR method relative to control; assay type: cell-based
In short: (§2)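 p53 signalling qPCR array covering 84 p53 pathway genes. Cells were exposed for 18 h, and compound and control wells both held 0.5% DMSO. Total RNA was extracted and purified. Fold-changes were calculated by the ΔΔCt method against the untreated sample, with β2-microglobulin (B2M) as the housekeeping gene. Each cell line was run in two independent biological replicates.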

[4] = system: Cellular tumor antigen p53 (Homo sapiens), P04637 [Y220C]; experiment: Activation of p53 Y220C mutant in human NUGC3 cells assessed as change in PPM1D mRNA level at 60 uM after 18 hrs by RT-PCR method relative to control; assay type: cell-based; in short: as §2
[5] = system: Cellular tumor antigen p53 (Homo sapiens), P04637 [Y220C]; experiment: Activation of p53 Y220C mutant in human NUGC3 cells assessed as change in RB1 mRNA level at 60 uM after 18 hrs by RT-PCR method relative to control; assay type: cell-based; in short: as §2
[6] = system: Cellular tumor antigen p53 (Homo sapiens), P04637 [Y220C]; experiment: Activation of p53 Y220C mutant in human NUGC3 cells assessed as change in PCNA mRNA level at 60 uM after 18 hrs by RT-PCR method relative to control; assay type: cell-based; in short: as §2
[7] = system: Cellular tumor antigen p53 (Homo sapiens), P04637 [Y220C]; experiment: Activation of p53 Y220C mutant in human NUGC3 cells assessed as change in RELA mRNA level at 60 uM after 18 hrs by RT-PCR method relative to control; assay type: cell-based; in short: as §2
[8] = system: Cellular tumor antigen p53 (Homo sapiens), P04637 [Y220C]; experiment: Activation of p53 Y220C mutant in human NUGC3 cells assessed as change in BCL2 mRNA level at 60 uM after 18 hrs by RT-PCR method relative to control; assay type: cell-based; in short: as §1
[9] = system: Cellular tumor antigen p53 (Homo sapiens), P04637 [Y220C]; experiment: Activation of p53 Y220C mutant in human NUGC3 cells assessed as change in FADD mRNA level at 60 uM after 18 hrs by RT-PCR method relative to control; assay type: cell-based; in short: as §1
[10] = system: Cellular tumor antigen p53 (Homo sapiens), P04637 [Y220C]; experiment: Activation of p53 Y220C mutant in human NUGC3 cells assessed as change in MCL1 mRNA level at 60 uM after 18 hrs by RT-PCR method relative to control; assay type: cell-based; in short: as §2
[11] = system: Cellular tumor antigen p53 (Homo sapiens), P04637 [Y220C]; experiment: Activation of p53 Y220C mutant in human NUGC3 cells assessed as change in CCNB1 mRNA level at 60 uM after 18 hrs by RT-PCR method relative to control; assay type: cell-based; in short: as §1
[12] = biological target: T1, Cellular tumor antigen p53 (Homo sapiens, UniProt P04637); experiment: Activation of p53 in human NUGC4 cells assessed as change in F0X03 mRNA level at 60 uM after 18 hrs by RT-PCR method relative to control; assay type: cell-based; settings: read-out: FC
In short: (§3)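 p53 signaling qPCR array of 84 p53-pathway genes. Cells were treated in 6-well plates for 18 h with 0.5% DMSO in compound and control samples. Total RNA was extracted and fold-changes were obtained by the ΔΔCt method against untreated control, with β2-microglobulin (B2M) as housekeeping gene. Two independent biological replicates per cell line.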

[13] = biological target: T1, Cellular tumor antigen p53; experiment: Activation of p53 in human NUGC4 cells assessed as change in MSH2 mRNA level at 60 uM after 18 hrs by RT-PCR method relative to control; assay type: cell-based; settings: read-out: FC; in short: as §3
[14] = biological target: T1, Cellular tumor antigen p53; experiment: Activation of p53 in human NUGC4 cells assessed as change in BAX mRNA level at 60 uM after 18 hrs by RT-PCR method relative to control; assay type: cell-based; settings: read-out: FC; in short: as §2
[15] = biological target: T1, Cellular tumor antigen p53; experiment: Activation of p53 in human NUGC4 cells assessed as change in PRKCA mRNA level at 60 uM after 18 hrs by RT-PCR method relative to control; assay type: cell-based; settings: read-out: FC
[16] = biological target: T1, Cellular tumor antigen p53; experiment: Activation of p53 in human NUGC4 cells assessed as change in EGFR mRNA level at 60 uM after 18 hrs by RT-PCR method relative to control; assay type: cell-based; settings: read-out: FC; in short: as §3
[17] = biological target: T1, Cellular tumor antigen p53; experiment: Activation of p53 in human NUGC4 cells assessed as change in E2F1 mRNA level at 60 uM after 18 hrs by RT-PCR method relative to control; assay type: cell-based; settings: read-out: FC; in short: as §3
[18] = biological target: T1, Cellular tumor antigen p53; experiment: Activation of p53 in human NUGC4 cells assessed as change in E2F3 mRNA level at 60 uM after 18 hrs by RT-PCR method relative to control; assay type: cell-based; settings: read-out: FC; in short: as §3
[19] = biological target: T1, Cellular tumor antigen p53; experiment: Activation of p53 in human NUGC4 cells assessed as change in PPM1D mRNA level at 60 uM after 18 hrs by RT-PCR method relative to control; assay type: cell-based; settings: read-out: FC
[20] = biological target: T1, Cellular tumor antigen p53; experiment: Activation of p53 in human NUGC4 cells assessed as change in PCNA mRNA level at 60 uM after 18 hrs by RT-PCR method relative to control; assay type: cell-based; settings: read-out: FC
[21] = biological target: T1, Cellular tumor antigen p53; experiment: Activation of p53 in human NUGC4 cells assessed as change in MDM4 mRNA level at 60 uM after 18 hrs by RT-PCR method relative to control; assay type: cell-based; settings: read-out: FC; in short: as §3
[22] = biological target: T1, Cellular tumor antigen p53; experiment: Activation of p53 in human NUGC4 cells assessed as change in BCL2A1 mRNA level at 60 uM after 18 hrs by RT-PCR method relative to control; assay type: cell-based; settings: read-out: FC; in short: as §2
[23] = biological target: T1, Cellular tumor antigen p53; experiment: Activation of p53 in human NUGC4 cells assessed as change in PIDD1 mRNA level at 60 uM after 18 hrs by RT-PCR method relative to control; assay type: cell-based; settings: read-out: FC
[24] = biological target: T1, Cellular tumor antigen p53; experiment: Activation of p53 in human NUGC4 cells assessed as change in IL6 mRNA level at 60 uM after 18 hrs by RT-PCR method relative to control; assay type: cell-based; settings: read-out: FC; in short: as §3
[25] = biological target: T1, Cellular tumor antigen p53; experiment: Activation of p53 in human NUGC4 cells assessed as change in JUN mRNA level at 60 uM after 18 hrs by RT-PCR method relative to control; assay type: cell-based; settings: read-out: FC; in short: as §3
[26] = biological target: T1, Cellular tumor antigen p53; experiment: Activation of p53 in human NUGC4 cells assessed as change in XRCC5 mRNA level at 60 uM after 18 hrs by RT-PCR method relative to control; assay type: cell-based; settings: read-out: FC
[27] = system: Cellular tumor antigen p53 (Homo sapiens), P04637 [Y220C]; experiment: Activation of p53 Y220C mutant in human HuH7 cells assessed as increase in BBC3 mRNA level at 30 uM after 18 hrs by RT-PCR method; assay type: cell-based
In short: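 Real-time PCR. Cells were treated for 18 h, with 0.5% DMSO in both compound and control samples. Relative mRNA levels were quantified by the ΔΔCt method as fold-change against the untreated sample. Each sample was measured in triplicate, and data are given as mean ± SEM with an unpaired t-test.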

Huh-7 = experiment: Upregulation of NOXA mRNA level in p53 Y220C mutant knockout human HuH7 cells at 30 uM after 18 hrs by RT-PCR method; assay type: functional, cell-based

- fold change (FC) [1]: 0.6
- fold change (FC) [2]: 1.2
- fold change (FC) [3]: 0.7
- fold change (FC) [4]: 0.9
- fold change (FC) [5]: 0.9
- fold change (FC) [6]: 0.8
- fold change (FC) [7]: 1.1
- fold change (FC) [8]: 1.7
- fold change (FC) [9]: 0.4
- fold change (FC) [10]: 1.7
- fold change (FC) [11]: 1.1
- fold induction at 60 µM [12]: 0.8
- fold induction at 60 µM [13]: 0.7
- fold induction at 60 µM [14]: 0.8
- fold induction at 60 µM [15]: 1
- fold induction at 60 µM [16]: 1
- fold induction at 60 µM [17]: 0.5
- fold induction at 60 µM [18]: 0.7
- fold induction at 60 µM [19]: 0.9
- fold induction at 60 µM [20]: 0.6
- fold induction at 60 µM [21]: 0.9
- fold induction at 60 µM [22]: 6.1
- fold induction at 60 µM [23]: 0.8
- fold induction at 60 µM [24]: 7.9
- fold induction at 60 µM [25]: 0.7
- fold induction at 60 µM [26]: 0.8
- Activity [27]: Active
SMILES: CCNC(=O)c1c(O)c(I)c(-n2cccc2)c2sc(N(CC)CC)nc12
- Activity (Huh-7): inactive
